Source: article PMC7115694 (European Journal of Medicinal Chemistry, 2010)
Marks after values point to notes of the source that are not given here.

Tests used:
Format in all cases: cell-based
Staphylococcus aureus = assay: MIC by tube dilution method; conditions: observed, S. aureus, 37 °C 24 h
Bacillus subtilis = assay: MIC by tube dilution method; conditions: observed, B. subtilis, 37 °C 24 h
Outline: (§1)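 Test compound is diluted in double strength nutrient broth (I.P.) by tube dilution, with ciprofloxacin as reference. Samples incubated at 37 °C for 24 h. MIC is the lowest concentration inhibiting microbial growth, transformed into pMIC for analysis.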

Escherichia coli = assay: MIC by tube dilution method; conditions: observed, E. coli, 37 °C 24 h
Outline: as §1

Candida albicans = assay: MIC by tube dilution method; conditions: observed, C. albicans, 37 °C 48 h
Aspergillus niger = assay: MIC by tube dilution method; conditions: observed, A. niger, 25 °C 7 d
[1] = system: S. aureus, B. subtilis and E. coli; assay: Average antibacterial activity; conditions: average antibacterial activity (pMICsa + pMICbs + pMICec)/3
C. albicans and A. niger = assay: Average antifungal activity; conditions: average antifungal activity (pMICca + pMICan)/2
[2] = system: S. aureus, B. subtilis, E. coli, C. albicans and A. niger; assay: Average antimicrobial activity; conditions: mean of five pMIC values
Feline Herpes virus = assay: organism not typed; conditions: CRFK, read-out: EC50 Feline Corona Virus
Para-influenza-3 virus = assay: organism not typed; conditions: Vero, read-out: EC50 Para-influenza-3 virus
Reovirus-1 = assay: organism not typed; conditions: Vero, read-out: EC50 Reovirus-1
HEL cells = assay: Cytotoxicity in uninfected cell cultures; conditions: microscopically detectable alteration of cell morphology
Outline: (§2)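 Uninfected cell cultures are exposed to serial dilutions of test compound in parallel with the virus cytopathicity assays. Cells are examined microscopically. Minimum cytotoxic concentration is the lowest concentration causing a microscopically detectable alteration of normal cell morphology.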

HeLa cells = assay: Cytotoxicity in uninfected cell cultures; conditions: cell morphology
Outline: as §2

Vero cells = assay: Cytotoxicity in uninfected cell cultures; conditions: cell morphology
Outline: as §2

SMILES | pMICsa (Staphylococcus aureus) | pMICbs (Bacillus subtilis) | pMICec (Escherichia coli) | pMICca (Candida albicans) | pMICan (Aspergillus niger) | pMICab [1] | pMICaf (C. albicans and A. niger) | pMICam [2] | EC50 (Feline Herpes virus) [µg/mL] | EC50 (Para-influenza-3 virus) [µg/mL] | EC50 (Reovirus-1) [µg/mL] | Minimum cytotoxic concentration (HEL cells) [µg/mL] | Cytotoxicity Minimum cytotoxic concentration (HeLa cells) [µg/mL] | Minimum cytotoxic concentration (Vero cells) [µg/mL]
CCCCCCCCCCCCCCCC(=O)n1c(-c2ccc(S(=O)(=O)O)cc2)nc2ccccc21 [Compound 19] | 2.23 | 2.23 | 1.61 | 1.61 | 1.61 | 2.02 | 1.61 | 1.86 | > 100 | > 100 | > 100 | >100 | >100 | >100
O=C(c1cccnc1)n1c(-c2ccc(S(=O)(=O)O)cc2)nc2ccccc21 [Compound 15] | 2.13 | 2.13 | 2.39 | 1.75 | 1.48 | 2.22 | 1.62 | 1.98 | > 100 | > 100 | > 100 | >100 | >100 | >100
O=C(O)c1cn(C2CC2)c2cc(N3CCNCC3)c(F)cc2c1=O [Ciprofloxacin, ciprofloxacin, reference compound] | 2.61* | 2.61* | 2.61* | – | – | 2.61 | – | – | – | – | – | – | – | –
O=C(c1ccccc1)n1c(-c2ccc(S(=O)(=O)O)cc2)nc2ccccc21 [Compound 2] | 2.08 | 2.12 | 2.12 | 1.78 | 1.48 | 2.11 | 1.63 | 1.92 | > 100 | > 100 | > 100 | >100 | >100 | >100
O=C(c1cccc(O)c1)n1c(-c2ccc(S(=O)(=O)O)cc2)nc2ccccc21 [Compound 6] | 2.10 | 2.15 | 2.40 | 1.50 | 1.20 | 2.22 | 1.35 | 1.87 | > 100 | > 100 | > 100 | >100 | >100 | >100
C=C(C)C(=O)n1c(-c2ccc(S(=O)(=O)O)cc2)nc2ccccc21 [Compound 14] | 1.74 | 1.74 | 2.04 | 1.44 | 1.14 | 1.84 | 1.29 | 1.62 | > 100 | > 100 | > 100 | >100 | >100 | >100
O=C(c1ccc(O)cc1O)n1c(-c2ccc(S(=O)(=O)O)cc2)nc2ccccc21 [Compound 7] | 2.12 | 2.42 | 2.42 | 1.52 | 1.22 | 2.32 | 1.37 | 1.94 | > 100 | > 100 | > 100 | 100 | >100 | >100
C=CC(=O)n1c(-c2ccc(S(=O)(=O)O)cc2)nc2ccccc21 [Compound 13] | 1.72 | 2.02 | 2.32 | 1.42 | 1.12 | 2.02 | 1.27 | 1.72 | > 20 | > 100 | > 100 | 100 | >100 | >100
O=C(c1ccc([N+](=O)[O-])cc1)n1c(-c2ccc(S(=O)(=O)O)cc2)nc2ccccc21 [Compound 9, 4-[1-(4-Nitrobenzoyl)-1H-benzoimidazol-2-yl]-benzenesulfonic acid] | 2.43 | 2.43 | 2.43 | 2.13 | 1.53 | 2.43 | 1.83 | 2.19 | > 100 | > 100 | > 100 | >100 | >100 | >100
CCCCCCCC/C=C/CCCCCCCC(=O)n1c(-c2ccc(S(=O)(=O)O)cc2)nc2ccccc21 [Compound 18, 4-(1-octadec-9-enoyl-1H-benzoimidazol-2-yl)-benzenesulfonic acid] | 2.24 | 2.24 | 1.85 | 1.94 | 1.63 | 2.11 | 1.79 | 1.98 | > 100 | > 100 | > 100 | >100 | >100 | >100
OC(Cn1cncn1)(Cn1cncn1)c1ccc(F)cc1F [Fluconazole, fluconazole, reference compound] | – | – | – | 2.64** | 2.64** | – | 2.64 | – | – | – | – | – | – | –
O=C(c1ccc(Cl)cc1)n1c(-c2ccc(S(=O)(=O)O)cc2)nc2ccccc21 [Compound 5] | 2.12 | 2.13 | 2.42 | 1.52 | 1.22 | 2.22 | 1.37 | 1.88 | > 100 | > 100 | > 100 | >100 | >100 | >100
Nc1ccc(C(=O)n2c(-c3ccc(S(=O)(=O)O)cc3)nc3ccccc32)cc1 [Compound 3] | 2.10 | 1.80 | 2.10 | 1.20 | 1.50 | 2.00 | 1.35 | 1.74 | > 100 | > 100 | > 100 | >100 | >100 | >100
C/C=C/C(=O)n1c(-c2ccc(S(=O)(=O)O)cc2)nc2ccccc21 [Compound 12] | 1.85 | 1.85 | 1.85 | 1.44 | 0.84 | 1.85 | 1.14 | 1.57 | > 100 | > 100 | > 100 | >100 | >100 | >100
Nc1ccccc1C(=O)n1c(-c2ccc(S(=O)(=O)O)cc2)nc2ccccc21 [Compound 1] | 1.80 | 2.03 | 2.40 | 1.70 | 1.50 | 2.08 | 1.60 | 1.89 | > 4 | > 4 | > 4 | >100 | ≥20 | –
O=C(c1ccccc1Cl)n1c(-c2ccc(S(=O)(=O)O)cc2)nc2ccccc21 [Compound 4] | 2.09 | 1.82 | 2.42 | 1.52 | 1.22 | 2.11 | 1.37 | 1.81 | > 100 | > 100 | > 100 | >100 | >100 | >100
O=C(c1ccccc1O)n1c(-c2ccc(S(=O)(=O)O)cc2)nc2ccccc21 [Compound 16] | 2.10 | 2.10 | 2.26 | 1.50 | 1.50 | 2.15 | 1.50 | 1.89 | > 100 | > 100 | > 100 | >100 | >100 | >100
